Reference: ChEMBL document CHEMBL1158579, “Antimicrobial triterpenoid glycosides from Cephalaria scoparia” (2010)
Converted amounts (≈) assume the structure as drawn.

Legend:
[1] = test system: Escherichia coli; test: Antimicrobial activity against Escherichia coli ATCC 23999 after 24 hrs by microdilution assay; format: functional
Method in brief: (§1)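 Broth microdilution MIC in Mueller-Hinton broth. Inocula came from 24 h broth cultures grown at 37 °C, were adjusted to 0.5 McFarland and diluted 1:100 in broth. Compounds were tested at final concentrations of 256 to 0.5 µg/mL, with gentamycin at 128 to 0.25 µg/mL. Sealed plates were incubated 24 h at 37 °C. MIC was the lowest concentration with no visible growth. Clear wells were subcultured onto Mueller-Hinton agar. Triplicate.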

[2] = test system: Pseudomonas aeruginosa; test: Antimicrobial activity against Pseudomonas aeruginosa ATCC 27853 after 24 hrs by microdilution assay; format: functional; method in brief: as §1
[3] = test system: Salmonella enterica; test: Antimicrobial activity against Salmonella Typhimurium CCM 5445 after 24 hrs by microdilution assay; format: functional, Salmonella enterica subsp. enterica serovar Typhimurium; method in brief: as §1
[4] = test system: Klebsiella pneumoniae; test: Antimicrobial activity against Klebsiella pneumoniae CCM 2318 after 24 hrs by microdilution assay; format: functional; method in brief: as §1
[5] = test system: Staphylococcus aureus; test: Antimicrobial activity against Staphylococcus aureus ATCC 6538-P after 24 hrs by microdilution assay; format: functional; method in brief: as §1
[6] = test system: Staphylococcus epidermidis; test: Antimicrobial activity against Staphylococcus epidermidis ATCC 12228 after 24 hrs by microdilution assay; format: functional; method in brief: as §1
[7] = test system: Bacillus cereus; test: Antimicrobial activity against Bacillus cereus ATCC 7064 after 24 hrs by microdilution assay; format: functional; method in brief: as §1
[8] = test system: Enterococcus faecalis; test: Antimicrobial activity against Enterococcus faecalis ATCC 29212 after 24 hrs by microdilution assay; format: functional; method in brief: as §1

Compound	MIC ([1]; ATCC 23999, 24 h)	MIC ([2]; ATCC 27853, 24 h)	MIC ([3]; CCM 5445, 24 h)	MIC ([4]; CCM 2318, 24 h)	MIC [5]	MIC ([6]; ATCC 12228, 24 h)	MIC ([7]; ATCC 7064, 24 h)	MIC ([8]; ATCC 29212, 24 h)	MIC [1]	MIC [2]	MIC ([3]; Salmonella enterica subsp. enterica serovar Typhimurium)	MIC [4]	MIC [6]	MIC [7]	MIC [8]
C[C@@H]1O[C@@H](O[C@H]2[C@H](OC(=O)[C@]34CCC(C)(C)C[C@@H]3C3=CC[C@@H]5[C@@]6(C)CC[C@H](O[C@@H]7OC[C@H](O)[C@H](O)[C@H]7O)C(C)(C)[C@@H]6CC[C@@]5(C)[C@]3(C)CC4)O[C@H](CO[C@@H]3O[C@H](CO)[C@@H](O)[C@H](O)[C@H]3O)[C@@H](O)[C@@H]2O)[C@H](O)[C@H](O)[C@H]1O [SCOPOSIDE A]	8 µg/mL (≈ 7.55 µM)	64 µg/mL (≈ 60.4 µM)	128 µg/mL (≈ 121 µM)	64 µg/mL (≈ 60.4 µM)	128 µg/mL (≈ 121 µM)	64 µg/mL (≈ 60.4 µM)	16 µg/mL (≈ 15.1 µM)	32 µg/mL (≈ 30.2 µM)	–	–	–	–	–	–	–
C[C@@H]1O[C@@H](O[C@H]2[C@H](O)[C@@H](O)[C@H](O[C@H]3CC[C@]4(C)[C@H]5CC=C6[C@H]7CC(C)(C)CC[C@]7(C(=O)O[C@@H]7O[C@H](CO[C@@H]8O[C@H](CO)[C@@H](O)[C@H](O)[C@H]8O)[C@@H](O)[C@H](O)[C@H]7O)CC[C@@]6(C)[C@]5(C)CC[C@H]4C3(C)C)O[C@@H]2CO)[C@H](O)[C@H](O[C@@H]2OC[C@@H](O[C@@H]3OC[C@@H](O)[C@H](O)[C@H]3O)[C@H](O)[C@H]2O)[C@H]1O [SCOPOSIDE B]	128 µg/mL (≈ 94.6 µM)	64 µg/mL (≈ 47.3 µM)	64 µg/mL (≈ 47.3 µM)	64 µg/mL (≈ 47.3 µM)	256 µg/mL (≈ 189 µM)	128 µg/mL (≈ 94.6 µM)	16 µg/mL (≈ 11.8 µM)	64 µg/mL (≈ 47.3 µM)	–	–	–	–	–	–	–
C[C@@H]1O[C@@H](O[C@H]2[C@H](O[C@H]3CC[C@]4(C)[C@H]5CC=C6[C@H]7CC(C)(C)CC[C@]7(C(=O)O[C@@H]7O[C@H](CO[C@@H]8O[C@H](CO)[C@@H](O)[C@H](O)[C@H]8O)[C@@H](O)[C@H](O)[C@H]7O)CC[C@@]6(C)[C@]5(C)CC[C@H]4C3(C)C)OC[C@H](O)[C@@H]2O[C@@H]2OC[C@@H](O[C@@H]3O[C@H](CO)[C@@H](O)[C@H](O)[C@H]3O)[C@H](O)[C@H]2O)[C@H](O)[C@H](O[C@@H]2OC[C@@H](O)[C@H](O)[C@H]2O)[C@H]1O [SCOPOSIDE C]	128 µg/mL (≈ 86.2 µM)	128 µg/mL (≈ 86.2 µM)	64 µg/mL (≈ 43.1 µM)	64 µg/mL (≈ 43.1 µM)	64 µg/mL (≈ 43.1 µM)	64 µg/mL (≈ 43.1 µM)	32 µg/mL (≈ 21.5 µM)	32 µg/mL (≈ 21.5 µM)	–	–	–	–	–	–	–
GENTAMICIN	–	–	–	–	1 µg/mL	–	–	–	1 µg/mL	2 µg/mL	1 µg/mL	4 µg/mL	1 µg/mL	4 µg/mL	16 µg/mL
